Laboratory results as given in ChEMBL document CHEMBL4477187, “Macrolides from a Marine-Derived Fungus, Penicillium meleagrinum var. viridiflavum, Showing Synergistic Effects with Fluconazole against Azole-Resistant Candida albicans” (2016).
Values after ≈ are worked out from the molar mass of the structure shown.

What was measured:
Type in all cases: functional
Candida albicans [1] = assay: Antifungal activity against fluconazole/itraconazole/voriconazole-resistant Candida albicans clinical isolate J2-36 incubated for 48 hrs by microdilution assay; settings: isolate J2-36, 48 h
How it was run: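 Clinical isolate grown 48 h at 37 °C with test compound alone, tested up to […] μg/mL. MIC read as lowest concentration giving ≥90% growth reduction versus drug-free control.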

Candida albicans [2] = assay: Antifungal activity against fluconazole/itraconazole/voriconazole-resistant Candida albicans clinical isolate J2-36 incubated for 48 hrs in presence of fluconazole by checkerboard microdilution assay; settings: isolate J2-36, 48 h
How it was run: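 Test compound combined with fluconazole against the clinical isolate, 48 h at 37 °C. Combination MIC taken as lowest concentration giving ≥90% growth reduction versus drug-free control.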

Candida albicans [3] = assay: Antifungal activity against fluconazole/itraconazole/voriconazole-resistant Candida albicans clinical isolate J2-36 assessed as fractional inhibitory concentration in presence of fluconazole incubated for 48 hrs by checkerboard microdilution assay
How it was run: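 FICA per test compound = MIC in combination with fluconazole / MIC alone. Clinical isolate incubated 48 h at 37 °C. Each MIC = lowest concentration giving ≥90% growth reduction versus drug-free control.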

Row | SMILES | MIC (Candida albicans [1]) [µg/mL] | MIC (Candida albicans [2]) [µg/mL] | Ratio (Candida albicans [3])
1 | CCC[C@@H]1CC[C@H](C)CCCCC(=O)N(C)[C@@H](Cc2ccc(OCCO)cc2)C(=O)O1 | 16 (≈ 36.9 µM) | 0.125 | 0.0078
2 | CCC[C@H](O)C[C@@H]1CC[C@H](C)CCCCC(=O)N(C)[C@@H](Cc2ccc(OCCO)cc2)C(=O)O1 | 1 (≈ 2.09 µM) | 0.0078 | 0.0078
3 | CCCCC[C@@H]1CC[C@H](C)CCCCC(=O)N(C)[C@@H](Cc2ccc(OCC=C(C)C)cc2)C(=O)O1 | > 32 | 1 | <0.031
4 | C[C@@H]1CCCCC(=O)N(C)[C@@H](Cc2ccc(OCCO)cc2)C(=O)O[C@H](C[C@H](C)O)CC1 | 8 (≈ 17.8 µM) | 0.031 | 0.0039
5 | CCC[C@H](O)C[C@@H]1CC[C@H](C)CCCCC(=O)N(C)[C@@H](Cc2ccc(OCC(O)C(C)(C)O)cc2)C(=O)O1 (some centres not stated) | > 32 | 0.5 | <0.016
6 | OC(Cn1cncn1)(Cn1cncn1)c1ccc(F)cc1F [FLUCONAZOLE] | > 64 |  | 
7 | CCCCC[C@@H]1CC[C@H](C)CCCCC(=O)N(C)[C@@H](Cc2ccc(OCCO)cc2)C(=O)O1 | 2 (≈ 4.33 µM) | 0.0016 | 0.00078
8 | CCCCCCC[C@@H]1CC[C@H](C)CCCCC(=O)N(C)[C@@H](Cc2ccc(OCCO)cc2)C(=O)O1 | > 32 | 0.5 | <0.016
